Activity calls are given as the source filed them. The rule behind the calls is not given here.
Tests used:
Pyruvate kinase PKM [1] = molecular target: T1, Pyruvate kinase PKM (Homo sapiens, UniProt P14618); assay: Activation of human recombinant His-tagged PKM2 expressed in Escherichia coli assessed as maximal activity using PEP as substrate measured at 30 sec between 3 and 6 mins in presence of […] by fluorescent pyruvate kinase-lactate dehydrogenase coupled assay relative to control
How it was run: (§1)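 Pyruvate kinase activity read by fluorescent pyruvate kinase–lactate dehydrogenase coupled assay; AC50 and maximal activation are means of at least two determinations.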
Target sequence in this assay (P14618 2-531 limits assumed): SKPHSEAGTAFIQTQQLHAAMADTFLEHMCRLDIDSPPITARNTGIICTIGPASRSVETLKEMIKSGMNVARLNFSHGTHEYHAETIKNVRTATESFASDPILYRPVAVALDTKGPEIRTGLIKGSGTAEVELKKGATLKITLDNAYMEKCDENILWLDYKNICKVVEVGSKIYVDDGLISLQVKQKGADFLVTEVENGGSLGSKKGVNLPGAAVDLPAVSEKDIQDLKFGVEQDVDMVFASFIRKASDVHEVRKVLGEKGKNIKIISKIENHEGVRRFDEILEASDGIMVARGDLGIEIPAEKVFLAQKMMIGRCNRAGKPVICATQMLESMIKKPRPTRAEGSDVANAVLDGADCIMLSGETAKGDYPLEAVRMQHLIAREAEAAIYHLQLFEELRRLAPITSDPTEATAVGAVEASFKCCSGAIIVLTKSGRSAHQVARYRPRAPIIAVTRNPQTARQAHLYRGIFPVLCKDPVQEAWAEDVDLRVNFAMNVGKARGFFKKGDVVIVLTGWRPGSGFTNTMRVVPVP

Pyruvate kinase PKM [2] = molecular target: T1, Pyruvate kinase PKM; assay: Activation of human recombinant His-tagged PKM2 expressed in Escherichia coli using PEP as substrate measured at 30 sec between 3 and 6 mins in presence of […] by fluorescent pyruvate kinase-lactate dehydrogenase coupled assay; how it was run: as §1
Target sequence in this assay (P14618 whole entry): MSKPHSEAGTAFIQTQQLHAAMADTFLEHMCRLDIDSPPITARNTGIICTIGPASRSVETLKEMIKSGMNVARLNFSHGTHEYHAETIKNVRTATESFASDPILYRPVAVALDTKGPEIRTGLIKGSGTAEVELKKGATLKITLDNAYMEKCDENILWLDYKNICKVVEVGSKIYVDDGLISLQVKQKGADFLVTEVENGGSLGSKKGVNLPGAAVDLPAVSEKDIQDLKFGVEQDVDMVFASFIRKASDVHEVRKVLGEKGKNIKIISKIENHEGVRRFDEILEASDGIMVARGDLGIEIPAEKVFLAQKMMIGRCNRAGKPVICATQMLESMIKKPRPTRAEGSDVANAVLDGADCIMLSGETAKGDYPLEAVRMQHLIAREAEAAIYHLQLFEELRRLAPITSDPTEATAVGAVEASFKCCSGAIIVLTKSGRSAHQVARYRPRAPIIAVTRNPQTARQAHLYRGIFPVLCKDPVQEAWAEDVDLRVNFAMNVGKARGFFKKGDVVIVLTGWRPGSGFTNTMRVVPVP

NCI-H1299 = assay: Antiproliferative activity against human H1299 cells assessed as reduction in cell growth incubated for 72 hrs by CellTiter-Glo assay; format: functional, cell-based; conditions: NCI-H1299, 72 h
How it was run: (§2)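 Cells (H1299 in RPMI 1640; HCT116 and A375 in DMEM; 10% FBS, 37 °C, 5% CO2) plated at 2000 per well, left 24 h, then exposed to ten concentrations or DMSO for 72 h. CellTiter-Glo added, 30 min at room temperature in dark, luminescence read. IC50 fitted from triplicate experiments.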

HCT-116 = assay: Antiproliferative activity against human HCT116 cells assessed as reduction in cell growth incubated for 72 hrs by CellTiter-Glo assay; format: functional, cell-based; conditions: HCT-116, 72 h; how it was run: as §2
A-375 = assay: Antiproliferative activity against human A375 cells assessed as reduction in cell growth incubated for 72 hrs by CellTiter-Glo assay; format: functional, cell-based; conditions: A-375, 72 h; how it was run: as §2

Row | %max (Pyruvate kinase PKM [1]) | AC50 (Pyruvate kinase PKM [2]) | IC50 (NCI-H1299) [µM] | IC50 (HCT-116) [µM] | IC50 (A-375) [µM] | AC50 (Pyruvate kinase PKM [2]; read-out: AC50) [µM] | SMILES
1 | inactive | Not Active |  |  |  |  | O=C(CCSC(=S)NCc1cccnc1)c1cn(-c2cccs2)c2ncccc12
2 | 93% |  | 4.2 | 3.52 | 1.34 | 3.93 | O=C(CCSC(=S)NCc1cccnc1)c1cn(C2CCC2)c2ncccc12
3 | 42% |  | 9.51 | 0.84 | 0.21 | 4.56 | O=C(CCSC(=S)NCc1cccnc1)c1cn(C2CC2)c2ncccc12
4 | 114% |  | 2.09 | 0.94 | 0.29 | 4.35 | Cn1cc(C(=O)CCSC(=S)NCc2cccnc2)c2cccnc21
5 | 122% |  | 2.5 | 2.06 | 0.41 | 1.14 | O=C(CCSC(=S)NCc1cccnc1)c1c[nH]c2nccc(Cl)c12
6 | 113% |  | 3.68 | 3.09 | 1.03 |  | O=C(CCSC(=S)NCc1cccnc1)c1c[nH]c2ncccc12
7 | inactive | Not Active |  |  |  |  | O=C(CCSC(=S)NCc1cccnc1)c1c[nH]c2nc(Cl)ccc12
8 | inactive |  |  |  |  | > 20 | O=C(CCSC(=S)NCc1cccnc1)c1c[nH]c2ncc(-c3ccc(Cl)cc3)cc12
9 | 77% |  | 10 | 5.36 | 3.86 | 2.5 | O=C(CCSC(=S)NCc1cccnc1)c1cn(-c2ccccc2)c2ncccc12

Source: ChEMBL document CHEMBL4346662, “Synthesis of novel 7-azaindole derivatives containing pyridin-3-ylmethyl dithiocarbamate moiety as potent PKM2 activators and PKM2 nucleus translocation inhibitors” (Eur J Med Chem, 2019)
